Results as given in ChEMBL document CHEMBL2346527, “Kinase scaffold repurposing for neglected disease drug discovery: discovery of an efficacious, lapatinib-derived lead compound for trypanosomiasis” (J Med Chem, 2013).

What was measured:
[1] = tested on: Trypanosoma brucei brucei; assay: Antitrypanosomal activity against bloodstream form Trypanosoma brucei brucei Lister 427 after 48 hrs by hemocytometer; type: functional, organism-based; settings: Lister 427, 48 h
How it was run: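 Bloodstream Lister 427 cells were seeded at 2 × 10^3 cells/ml in HMI-9 medium and given drug from 200X DMSO stocks, with DMSO as control. Three independent experiments, each dose in duplicate (n = 6).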

[2] = tested on: HepG2; assay: Cytotoxicity against human HepG2 cells after 48 hrs by MTT assay; type: cell-based; settings: HepG2, 48 h
How it was run: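 HepG2 cytotoxicity was read by an MTT assay adapted to 384-well format. IC50 was fitted by nonlinear regression (sigmoidal dose-response, variable slope).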

Row | SMILES | EC50 [1] [nM] | IC50 [2] [nM]
1 | Cc1nnc(-c2cccc(-c3ccc4ncnc(Nc5ccc(OCc6cccc(F)c6)c(Cl)c5)c4c3)c2)o1 | 4210 | –
2 | O=S(=O)(c1ccc(-c2ccc3ncnc(Nc4ccc(OCc5cccc(Cl)c5)c(Cl)c4)c3c2)cc1)N1CCOCC1 | 660 | > 15000
3 | O=S(=O)(c1ccc(-c2ccc3ncnc(Nc4ccc(OCc5cc(F)cc(F)c5F)c(Cl)c4)c3c2)cc1)N1CCOCC1 | 1120 | > 3000
4 | Nc1nc(N)nc(Nc2ccc([As]3SCC(CO)S3)cc2)n1 (configuration not stated) [MELARSOPROL] | 6.3 | –
5 | Fc1cccc(COc2ccc(Nc3ncnc4ccc(-c5cccc(N6CCCCC6)c5)cc34)cc2Cl)c1 | 760 | > 15000
6 | CS(=O)(=O)c1cccc(-c2ccc3ncnc(Nc4ccc(OCc5cccc(F)c5)c(Cl)c4)c3c2)c1 | 3210 | > 15000
7 | O=S(=O)(c1ccc(-c2ccc3ncnc(Nc4ccc(OCc5cccc(F)c5)c(Cl)c4)c3c2)cc1)N1CCCCC1 | 320 | > 15000
8 | O=S(=O)(c1ccc(-c2ccc3ncnc(Nc4ccc(O)c(Cl)c4)c3c2)cc1)N1CCOCC1 | 1060 | > 15000
9 | CS(=O)(=O)CCN(CC#N)Cc1ccc(-c2ccc3ncnc(Nc4ccc(OCc5cccc(F)c5)c(Cl)c4)c3c2)o1 [GW616030X] | 520 | –
10 | Fc1cccc(COc2ccc(Nc3ncnc4ccc(-c5ccccc5Oc5ccccc5)cc34)cc2Cl)c1 | 5300 | –
11 | O=S(=O)(c1ccc(-c2ccc3ncnc(Nc4ccc(OCc5ccc(F)cc5)c(Cl)c4)c3c2)cc1)N1CCOCC1 | 1340 | > 15000
12 | Clc1cc(Nc2ncnc3ccc(-c4cccc(N5CCOCC5)c4)cc23)ccc1OCc1ccccc1 | 230 | > 20000
13 | O=S(=O)(c1cccc(-c2ccc3ncnc(Nc4ccc(OCc5cccc(F)c5)c(Cl)c4)c3c2)c1)N1CCOCC1 | – | > 15000
14 | COc1cccc(COc2ccc(Nc3ncnc4ccc(-c5ccc(S(=O)(=O)N6CCOCC6)cc5)cc34)cc2Cl)c1 | 1430 | > 15000
15 | COc1ccc(Nc2ncnc3ccc(-c4ccc(S(=O)(=O)N5CCOCC5)cc4)cc23)cc1Cl | 820 | > 15000
16 | O=S(=O)(c1ccc(-c2ccc3ncnc(Nc4ccccc4)c3c2)cc1)N1CCOCC1 | 1440 | > 3000
17 | O=S(=O)(c1ccc(-c2ccc3ncnc(Nc4ccc(OCc5ccccc5F)c(Cl)c4)c3c2)cc1)N1CCOCC1 | 1650 | > 15000

Row | SMILES | EC50 [1] [nM] | IC50 [2] [nM]
18 | O=S(=O)(c1ccc(-c2ccc3ncnc(Nc4ccc(OCc5cccc(F)c5F)c(Cl)c4)c3c2)cc1)N1CCOCC1 | 820 | > 15000
19 | O=C(c1ccc(-c2ccc3ncnc(Nc4ccc(OCc5cccc(F)c5)c(Cl)c4)c3c2)cc1)N1CCOCC1 | 1210 | –
20 | O=S(=O)(CCSCc1ccc(-c2ccc3ncnc(Nc4ccc(OCc5cccc(F)c5)c(Cl)c4)c3c2)o1)c1ccccc1 | 550 | –
21 | Cc1ccc(Nc2ncnc3ccc(-c4ccc(S(=O)(=O)N5CCOCC5)cc4)cc23)cc1 | 1150 | > 15000
22 | Fc1cccc(COc2ccc(Nc3ncnc4ccc(-c5ccc(N6CCOCC6)cc5)cc34)cc2Cl)c1 | 1910 | 9600
23 | Fc1cccc(COc2ccc(Nc3ncnc4ccc(-c5cc6ccccc6s5)cc34)cc2Cl)c1 | 5980 | –
24 | COc1cc(Nc2ncnc3ccc(-c4ccc(S(=O)(=O)N5CCOCC5)cc4)cc23)ccc1OCc1cccc(F)c1 | 1880 | > 15000
25 | O=S(=O)(c1ccc(-c2ccc3ncnc(Nc4ccc(OCc5cccc(Br)c5)c(Cl)c4)c3c2)cc1)N1CCOCC1 | 680 | > 15000
26 | Fc1cccc(COc2ccc(Nc3ncnc4ccc(-c5ccc(CN6CCOCC6)cc5)cc34)cc2Cl)c1 | 990 | 12900
27 | O=S(=O)(c1ccc(-c2ccc3ncnc(Nc4ccc(OCc5ccccc5)c(Cl)c4)c3c2)cc1)N1CCOCC1 | 1350 | > 15000
28 | O=S(=O)(c1ccc(-c2ccc3ncnc(Nc4ccc(OCc5cccc(F)c5)c(Cl)c4)c3c2)cc1)N1CCSCC1 | 470 | > 15000
29 | O=C(c1cccc(-c2ccc3ncnc(Nc4ccc(OCc5cccc(F)c5)c(Cl)c4)c3c2)c1)N1CCCCC1 | 140 | > 6000
30 | O=S(=O)(c1ccc(-c2ccc3ncnc(Nc4ccc(OCc5ccc(C(F)(F)F)c(F)c5)c(Cl)c4)c3c2)cc1)N1CCOCC1 | 540 | > 15000
31 | N=C(N)c1ccc(OCCCCCOc2ccc(C(=N)N)cc2)cc1 [PENTAMIDINE] | 3.5 | –
32 | Oc1ccc(-c2ccc3ncnc(Nc4ccc(OCc5cccc(F)c5)c(Cl)c4)c3c2)cc1 | 6450 | –
33 | CC(C)(C)NS(=O)(=O)c1ccccc1-c1ccc2ncnc(Nc3ccc(OCc4cccc(F)c4)c(Cl)c3)c2c1 | 4660 | –

Second part, led by results:

Row | EC50 [1] [nM] | SMILES | IC50 [2] [nM]
34 | 250 | O=S(=O)(c1cccc(-c2ccc3ncnc(Nc4ccc(OCc5cccc(F)c5)c(Cl)c4)c3c2)c1)N1CCCC1 | > 15000
35 | 794 | CC1(C)OB(O)c2cc(NC(=O)c3ccc(F)cc3C(F)(F)F)ccc21 [ACOZIBOROLE] | –
36 | 1500 | Fc1cccc(COc2ccc(Nc3ncnc4ccc(-c5ccc(CN6CCCCC6)cc5)cc34)cc2Cl)c1 | –
37 | 650 | O=S(=O)(c1ccc(-c2ccc3ncnc(Nc4ccc(OCc5cccc(F)c5)cc4)c3c2)cc1)N1CCOCC1 | > 15000
38 | 560 | CS(=O)(=O)CCNCc1ccc(-c2ccc3ncnc(Nc4ccc(OCc5ccccc5)c(Br)c4)c3c2)o1 | –
39 | 3850 | CCNC(=O)c1ccc(-c2ccc3ncnc(Nc4ccc(OCc5cccc(F)c5)c(Cl)c4)c3c2)cc1F | –
40 | 180 | c1ccc(COc2ccc(Nc3ncnc4ccc(-c5cccc(N6CCOCC6)c5)cc34)cc2)cc1 | > 20000
41 | 900 | CS(=O)(=O)c1ccc(-c2ccc3ncnc(Nc4ccc(OCc5cccc(F)c5)c(Cl)c4)c3c2)cc1 | > 15000
42 | 550 | O=C(c1cccc(-c2ccc3ncnc(Nc4ccc(OCc5cccc(F)c5)c(Cl)c4)c3c2)c1)N1CCOCC1 | –
43 | 480 | CC(C)S(=O)(=O)CCNCc1ccc(-c2ccc3ncnc(Nc4ccc(OCc5cccc(F)c5)c(Cl)c4)c3c2)o1 | –
44 | 380 | Fc1cccc(COc2ccc(Nc3ncnc4ccc(-c5ccc(N6CCCCC6)cc5)cc34)cc2Cl)c1 | –
45 | 810 | CN1CCCN(S(=O)(=O)c2ccc(-c3ccc4ncnc(Nc5ccc(OCc6cccc(F)c6)c(Cl)c5)c4c3)cc2)CC1 | 1810
46 | 430 | CCCS(=O)(=O)CCNCc1ccc(-c2ccc3ncnc(Nc4ccc(OCc5cccc(F)c5)c(Cl)c4)c3c2)o1 | –
47 | 1040 | CN(C)S(=O)(=O)c1ccccc1-c1ccc2ncnc(Nc3ccc(OCc4cccc(F)c4)c(Cl)c3)c2c1 | > 15000
48 | 4530 | Fc1cccc(COc2ccc(Nc3ncnc4ccc(-c5cccc6ncccc56)cc34)cc2Cl)c1 | –
49 | 1510 | CS(=O)(=O)CCN(Cc1ccccc1)Cc1ccc(-c2ccc3ncnc(Nc4ccc(OCc5cccc(F)c5)c(Cl)c4)c3c2)o1 | –
50 | 1390 | O=S(=O)(c1ccc(-c2ccc3ncnc(Nc4ccc(OCc5cccc(F)c5)c(Cl)c4)c3c2)cc1)N1CCOCC1 | > 15000
51 | 530 | CN1CCN(S(=O)(=O)c2ccc(-c3ccc4ncnc(Nc5ccc(OCc6cccc(F)c6)c(Cl)c5)c4c3)cc2)CC1 | > 15000
52 | 4500 | O=C(NC1CC1)c1cccc(-c2ccc3ncnc(Nc4ccc(OCc5cccc(F)c5)c(Cl)c4)c3c2)c1 | –
53 | 360 | Fc1cccc(COc2ccc(Nc3ncnc4ccc(-c5cccc(CN6CCOCC6)c5)cc34)cc2Cl)c1 | –
54 | 280 | O=S(=O)(c1ccc(-c2ccc3ncnc(Nc4ccc(OCc5cccc(F)c5)c(Cl)c4)c3c2)cc1)N1CCNCC1 | 3320
55 | 650 | Fc1cccc(COc2ccc(Nc3ncnc4ccc(-c5cccc(CN6CCCCC6)c5)cc34)cc2Cl)c1 | –
56 | 350 | O=S(=O)(c1ccc(-c2ccc3ncnc(Nc4ccc(OCc5cccc(F)c5)c(Cl)c4)c3c2)cc1)N1CCCC1 | > 15000
57 | 16400 | NCCCC(N)(C(=O)O)C(F)F (configuration not stated) [EFLORNITHINE] | –
58 | 11000 | c1ccc(Nc2ncnc3ccc(-c4cccc(N5CCOCC5)c4)cc23)cc1 | 7020
59 | 410 | O=S1(=O)CCN(Cc2ccc(-c3ccc4ncnc(Nc5ccc(OCc6ccccc6)c(Cl)c5)c4c3)o2)CC1 | –
60 | 460 | O=S(=O)(c1cccc(-c2ccc3ncnc(Nc4ccc(OCc5cccc(F)c5)c(Cl)c4)c3c2)c1)N1CCCCC1 | > 15000
61 | 22600 | O=c1[nH]cc(-c2ccc3ncnc(Nc4ccc(OCc5cccc(F)c5)c(Cl)c4)c3c2)c(=O)[nH]1 | –
62 | 940 | O=C(c1ccc(-c2ccc3ncnc(Nc4ccc(OCc5cccc(F)c5)c(Cl)c4)c3c2)cc1)N1CCCCC1 | –
63 | 2270 | Cc1ccc(-c2ccc3ncnc(Nc4ccc(OCc5cccc(F)c5)c(Cl)c4)c3c2)c2ccccc12 | –
